In publication PMC4407950 (Journal of Clinical Pharmacology, 2014):
Where two headings read alike, the source gives them in different places.

How the values were obtained:
[1] = type: in vivo, human; details: for AUC(0–∞), ratio of geometric least-squares means (90% confidence interval) / C24, ratio of geometric least-squares means (90% confidence interval) / Cmax, ratio of geometric least-squares means (90% confidence interval) / reduction of plasma dolutegravir AUC(0–∞) / reduction of plasma dolutegravir C24 / reduction of plasma dolutegravir Cmax: fasted; for Tmax: human, plasma, oral, median (range)
Summary of the method: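 Healthy adults were randomized to 2 cohorts of 4 treatments: test compound 50 mg single dose fasted, then with calcium supplement (1,200 mg) or iron supplement (324 mg) fasted, with a ~30% fat meal, or 2 h before the supplement fasted. Washout was ≥7 days. K2EDTA plasma was sampled predose to 48 h. Noncompartmental parameters were log-transformed and fitted by mixed model, giving geometric LS mean ratios with 90% CI.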

[2] = Safety evaluation; type: in vivo, human; details: for subjects who experienced AEs: six subjects
Summary of the method: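 Subjects were housed from Day −1 to Day 3 of each crossover period. Each period included serum chemistry, hematology, urinalysis, vital signs and 12-lead ECG. Adverse events were monitored through the treatment phase and at follow-up 7–14 days after the last dose.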

[3] = in the absence of added supplement; cited from earlier work
[4] = cited from earlier work
[5] = Dolutegravir 2 h prior + CC, fasted vs. dolutegravir alone
[6] = Dolutegravir 2 h prior + FF, fasted vs. dolutegravir alone
[7] = Dolutegravir + CC, fasted vs. dolutegravir alone
[8] = Dolutegravir + CC, fed vs. dolutegravir + CC
[9] = Dolutegravir + CC, fed vs. dolutegravir alone
[10] = Dolutegravir + FF, fasted vs. dolutegravir alone
[11] = Dolutegravir + FF, fed vs. dolutegravir + FF
[12] = Dolutegravir + FF, fed vs. dolutegravir alone
[13] = co-administered with calcium carbonate 1,200 mg
[14] = co-administered with ferrous fumarate 324 mg
[15] = Maalox 2 hours after dolutegravir administration
[16] = concurrent administration of Maximum Strength Maalox, fasted

## C[C@@H]1CCO[C@H]2Cn3cc(C(=O)NCc4ccc(F)cc4F)c(=O)c(O)c3C(=O)N12 [Dolutegravir]
[1]; [5]
  AUC(0–∞), ratio of geometric least-squares means (90% confidence interval): 0.94 (0.72, 1.23)
  C24, ratio of geometric least-squares means (90% confidence interval): 0.90 (0.68, 1.19)
  Cmax, ratio of geometric least-squares means (90% confidence interval): 1.00 (0.78, 1.29)
[1]; [6]
  AUC(0–∞), ratio of geometric least-squares means (90% confidence interval): 0.95 (0.77, 1.15)
  C24, ratio of geometric least-squares means (90% confidence interval): 0.92 (0.74, 1.13)
  Cmax, ratio of geometric least-squares means (90% confidence interval): 0.99 (0.81, 1.21)
[1]; [7]
  AUC(0–∞), ratio of geometric least-squares means (90% confidence interval): 0.61 (0.47, 0.80)
  C24, ratio of geometric least-squares means (90% confidence interval): 0.61 (0.47, 0.80)
  Cmax, ratio of geometric least-squares means (90% confidence interval): 0.63 (0.50, 0.81)
[1]; [8]
  AUC(0–∞), ratio of geometric least-squares means (90% confidence interval): 1.78 (1.36, 2.33)
  C24, ratio of geometric least-squares means (90% confidence interval): 1.76 (1.33, 2.33)
  Cmax, ratio of geometric least-squares means (90% confidence interval): 1.70 (1.32, 2.18)
[1]; [9]
  AUC(0–∞), ratio of geometric least-squares means (90% confidence interval): 1.09 (0.84, 1.43)
  C24, ratio of geometric least-squares means (90% confidence interval): 1.08 (0.81, 1.42)
  Cmax, ratio of geometric least-squares means (90% confidence interval): 1.07 (0.83, 1.38)
[1]; [10]
  AUC(0–∞), ratio of geometric least-squares means (90% confidence interval): 0.46 (0.38, 0.56)
  C24, ratio of geometric least-squares means (90% confidence interval): 0.44 (0.36, 0.54)
  Cmax, ratio of geometric least-squares means (90% confidence interval): 0.43 (0.35, 0.52)
[1]; [11]
  AUC(0–∞), ratio of geometric least-squares means (90% confidence interval): 2.14 (1.76, 2.61)
  C24, ratio of geometric least-squares means (90% confidence interval): 2.28 (1.85, 2.81)
  Cmax, ratio of geometric least-squares means (90% confidence interval): 2.41 (1.97, 2.94)
[1]; [12]
  AUC(0–∞), ratio of geometric least-squares means (90% confidence interval): 0.98 (0.81, 1.20)
  C24, ratio of geometric least-squares means (90% confidence interval): 1.00 (0.81, 1.23)
  Cmax, ratio of geometric least-squares means (90% confidence interval): 1.03 (0.84, 1.26)
[1]; [13]
  reduction of plasma dolutegravir AUC(0–∞): 39%
  reduction of plasma dolutegravir C24: 39%
  reduction of plasma dolutegravir Cmax: 37%
[1]; [14]
  reduction of plasma dolutegravir AUC(0–∞): 54%
  reduction of plasma dolutegravir C24: 56%
  reduction of plasma dolutegravir Cmax: 57%
[1]; dolutegravir fasted 2 hours prior to calcium carbonate or ferrous fumarate
  plasma exposures, dose separation: counteracted the effect
[1]; dolutegravir with calcium carbonate or ferrous fumarate, fed (moderate-fat meal)
  plasma exposures, co-administration with supplement and a meal: counteracted the effect
[1]; dolutegravir 50 mg + calcium carbonate 1,200 mg, fed (moderate-fat meal), n = 11
  Tmax: 3 h
[1]; dolutegravir 50 mg + ferrous fumarate 324 mg, fed (moderate-fat meal), n = 10
  Tmax: 3.5 h
[1]; in the presence of calcium carbonate
  increase of dolutegravir AUC by a moderate-fat meal: 78%
[1]; in the presence of ferrous fumarate
  increase of dolutegravir AUC by a moderate-fat meal: 114%
[1]; with calcium carbonate or ferrous fumarate
  effect of co-administration on tmax of dolutegravir: no effect
[2]; Cohort 1 (calcium carbonate)
  subjects who experienced AEs: 50%
[2]; Cohort 2 (ferrous fumarate)
  subjects who experienced AEs: 50%
[2]; both cohorts
  severity of all adverse events: Grade 1
[2]; human, in vivo
  changes in mean or median hematology or clinical chemistry values: No consistent, treatment-related, or clinically significant changes
  changes in vital signs or ECGs: No clinically significant changes
[3]
  increase of dolutegravir AUC by a moderate-fat meal: 41%
[4]; [15]
  decrease of dolutegravir mean AUC: 26%
  decrease of dolutegravir mean C24: 30%
  decrease of dolutegravir mean Cmax: 18%
[4]; clinical study in humans
  effect of omeprazole on dolutegravir exposure: no effect
[4]; [16]
  decrease of dolutegravir mean AUC: 74%
  decrease of dolutegravir mean C24: 74%
  decrease of dolutegravir mean Cmax: 72%
